Screening data from PubChem BioAssay.
TCR CD3 inh – blocks the human TCR-CD3 interaction; TAMRA-labeled TCR probe fluorescence, biochemical; inhibition, % at 9.4 µM; 360,000 compounds, 0.37% hits; AID 651800; in the data active means inhibition above about 19%;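 further: recombinant mutant TCR 2C K166C tagged with TAMRA read by polarization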
HTRA1 inh – blocks human HTRA1 serine peptidase; Q92743; recombinant HTRA1, FP-rhodamine activity-based probe, fluorescence polarization; inhibition, % at 5.96 µM; 340,000 compounds, 0.5% hits; AID 504803; in the data active means inhibition above about 36%
Target sequence (Q92743 whole entry, looked up): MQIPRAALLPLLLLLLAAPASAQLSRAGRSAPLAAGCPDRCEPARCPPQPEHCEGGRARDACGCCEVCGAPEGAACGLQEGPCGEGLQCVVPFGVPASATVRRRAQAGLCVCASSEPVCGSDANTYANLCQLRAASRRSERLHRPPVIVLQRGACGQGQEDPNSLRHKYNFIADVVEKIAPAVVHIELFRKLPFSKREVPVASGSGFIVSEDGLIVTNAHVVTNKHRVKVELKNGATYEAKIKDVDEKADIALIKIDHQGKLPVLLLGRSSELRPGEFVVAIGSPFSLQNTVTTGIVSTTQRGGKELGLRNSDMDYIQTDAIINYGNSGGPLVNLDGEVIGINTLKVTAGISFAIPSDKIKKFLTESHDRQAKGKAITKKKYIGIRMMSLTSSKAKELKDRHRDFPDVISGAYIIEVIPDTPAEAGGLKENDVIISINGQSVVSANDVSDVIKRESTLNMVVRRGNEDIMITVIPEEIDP
SIAE primary – inhibitors of human sialic acid acetylesterase SIAE; Q9HAT2; SIAE FP-Rh probe binding, fluorescence polarization; inhibition, % at 9.66 µM; 370,000 compounds, 0.69% hits; AID 1053197;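 active means inhibition above a cutoff: mean of compounds within the control limits plus 3 SD of those, cut at about 17% in these data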
mABHD4 FP – ABHD4 (mouse) inhibition, primary FP screen; purified mABHD4, FP-Rh probe fluorescence polarization; inhibition, % at 8.92 µM; 370,000 compounds, 0.54% hits; AID 720543;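 active means inhibition exceeding the mean over every tested compound plus 3 SD, cut at about 30% in these data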
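Doses – 8.92 µM, single dose · Material – wild-type mouse ABHD4 protein · Replication – single well per compound (singlicate) · Measure – percent inhibition of probe binding, normalized to plate controls · Schedule – 45 min compound pre-incubation plus 60 min probe step, 25 °C · Detection – fluorescence polarization with parallel and perpendicular emission, 525/598 nm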
Tn6 DDE FP – disrupts Tn6 cyclic peptide binding to fibrin D-Dimer-E complex | P02675 | Fibrin DD(E) TRITC-Tn6 fluorescence polarization displacement | inhibition, % at 8.3 µM | 370,000 compounds, 0.21% hits | AID 720509;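 active means inhibition above a per-campaign cutoff: mean of compounds within control limits plus 3 SD, cut at about 15% in these data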
Tn7 DDE FP – inhibitors of Tn7 peptide binding to human fibrin DD(E) | P02675 | FP displacement of FITC-Tn7 peptide from fibrin DD(E); 0% = median of compound wells per plate | inhibition, % at 8.3 µM | 370,000 compounds, 0.13% hits | AID 720508;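 active means inhibition above the mean of compounds falling within the control limits plus 3 SD of them, cut at about 14% in these data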
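system = human fibrin DD(E) protein | quantity = DD(E) 2 µM final | medium = Tris/NaCl/CaCl2 buffer, pH 7.8 | also added = labelled Tn7 tracer, 0.1 µM | compound dosing = single point at 8.3 µM | timing = compound with protein 10 min, then 3 h after probe, room temperature | signal = FP measurement | benchmarks = Aha-Tn7 high control | repeats = one replicate per compound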
SIAE confirm – human SIAE inhibition, confirmation | SIAE FP-Rh activity-based probe, fluorescence polarization | 2,300 compounds, 13% hits | shares compounds with SIAE primary | inhibition, % at 9.66 µM;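 active means mean inhibition of the replicates above the hit cutoff set in the primary screen, cut at about 17% in these data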;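 further: inhibitors lower polarization as more probe stays unbound to SIAE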
Large screens that a line does not name were inactive (follow-up assays come after a bar, where shown). Shown are actives, neighbours in structure and some others; about 1.8% of the full set was active somewhere.

O=C(NCc1ccc(F)cc1)c1ccccc1OCc1ccccc1	none
N#Cc1ccccc1CSc1nc(O)cc(=O)[nH]1	SIAE primary 17 | SIAE confirm inactive
Cc1cc(C)cc(C(=O)OCCCN(C)C2CN(Cc3cn(Cc4ccccc4C(F)(F)F)nn3)S(=O)(=O)C2)c1 (configuration not stated)	none (no result: TCR CD3 inh, HTRA1 inh)
Cc1[nH]c(C)c(C(=O)/C=C/c2ccc([N+](=O)[O-])cc2)c1C	SIAE primary 25 | SIAE confirm inactive
C[C@H](O)[C@@H]1CN2CCc3c([nH]c4c(-c5ccc6c(c5)OCO6)cccc34)[C@@H]2C[C@@H]1N(C)C(=O)c1ccccc1F	none (no result: TCR CD3 inh, HTRA1 inh)
COc1ccc(CN2CCN(Cc3ccccc3F)CC2)c(OC)c1	SIAE primary 17 | SIAE confirm inactive
CCS(=O)(=O)Nc1ccc2c(c1)C(=O)N(C)[C@@H]1CC[C@H](CC(=O)N[C@@H]3CCN(Cc4ccccc4)C3)O[C@H]1CO2	none (no result: TCR CD3 inh, HTRA1 inh)
C[C@H]1[C@@H](NCC2CCCCC2)CC[C@@]23CCCN2C(=O)CCC[C@@H]13	none (no result: TCR CD3 inh, HTRA1 inh)
Nn1c(SCc2ccc(Br)cc2)nnc1-c1ccccn1	none
COc1ccccc1Nc1ccc(NC(=O)c2cccc([N+](=O)[O-])c2C)cc1	SIAE primary 18 | SIAE confirm inactive
CCOC(=O)C(NC(=O)Nc1ccc(F)cc1F)(Oc1ccc(F)cc1)C(F)(F)F (configuration not stated)	none
Cn1c(=O)c(Nc2ccc(Cl)cc2)c2c3c(cccc31)C(=O)c1ccccc1-2	TCR CD3 inh 41.9, SIAE primary 30.7, mABHD4 FP 42.0, Tn7 DDE FP 35.7 (no result: HTRA1 inh) | SIAE confirm 35.0
Cn1c(-c2ccsc2)c(-c2cccs2)c2cc(-c3ccc4[nH]ccc4c3)ccc21	none
COC(=O)c1cccc(NC(=S)N2CCCCC2)c1	none
CN(C)c1ccc(CNCC2CCCO2)cc1 (configuration not stated)	SIAE primary 17.6 | SIAE confirm inactive
O=c1c2ccccc2n(Cc2ccno2)n1[C@@H](Cc1ccccc1)Cn1cc(C2CCCC2)nn1	none (no result: TCR CD3 inh, HTRA1 inh)
Cc1c(C(=O)N2CCN(c3ccccn3)CC2)cccc1[N+](=O)[O-]	SIAE primary 18 | SIAE confirm inactive
COc1ccc(-c2cc(-c3nnc(SCC(=O)NC4CCCCC4)n3N)[nH]n2)cc1	none (no result: TCR CD3 inh, HTRA1 inh)
CN1/C(=C/C=C(C#N)C#N)C(C)(C)c2ccccc21	SIAE primary 25 | SIAE confirm 81
COc1ccc(-n2c(COc3ccccc3)nnc2SCC(=O)Nc2ccccc2-c2ccccc2)cc1	none (no result: TCR CD3 inh, HTRA1 inh)
